{
  "source": "PubChem BioAssay",
  "note": "Active and inactive are the calls of the source.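 Rule for the calls, unless noted: active = duplicate-averaged activation above buffer control mean plus 5 SD of those controls; inactive = the rest.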",
  "data": [
    {"tested_on": "not listed separately", "assay": "nonspecific flux increase, KCNQ1-free cells – parental CHO cells, counter-screen for KCNQ1 potentiator project (AID 493006);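 for activation: fluorescence ratio of max minus min over baseline after K+ and Tl+ depolarization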", "conditions": "parental CHO-K1 cells, FluxOR thallium flux, at 10 µM; stronger effect = higher value", "outline": "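Benchmarks – buffer and R-L3 controls · Assay system – untransfected host CHO-K1 cells with FluxOR thallium dye · Measure – fluorescence change ratio scaled 0% buffer, 100% R-L3 · Technique – kinetic thallium-flux fluorescence · Timing – overnight 37 °C plating, 90 min RT dye, 20 min compound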", "values": [
      {"smiles": "C=CCOc1c(Br)cc(/C=N/Nc2ccc(C(=O)O)cc2)cc1OCC", "outcome": "inactive"},
      {"smiles": "O=C(NC(=S)NC1CCCc2ccccc21)c1ccco1", "note": "(stereo not given)", "activation": "188% (active)"},
      {"smiles": "Cc1onc(-c2ccccc2Cl)c1C(=O)Nc1ccccc1O", "outcome": "inactive"},
      {"smiles": "COc1ccc2nc(N=Nc3ccc(O)c4ccccc34)sc2c1", "activation": "210% (active)"},
      {"smiles": "Cc1ccccc1-n1c(C)cc(/C=N/NC(=O)c2ccncc2)c1C", "outcome": "inactive"},
      {"smiles": "COC(=O)c1ccsc1NC(=O)CN1CCN(Cc2ccc3c(c2)OCO3)CC1", "outcome": "inactive"},
      {"smiles": "O=C(NC(=S)Nc1ccccc1Br)c1ccco1", "outcome": "inactive"},
      {"smiles": "O=C(NC(=S)Nc1ccccc1N1CCCCC1)c1cccs1", "activation": "212% (active)"},
      {"smiles": "CC1CC(C)CN(Cc2nc(N)nc(Nc3ccc4ccccc4c3)n2)C1", "note": "(stereo not given)", "activation": "170% (active)"},
      {"smiles": "O=C1C=C(NCc2ccccc2)c2ccccc2C1=O", "activation": "140% (active)"},
      {"smiles": "CC(O)Cc1cn([C@@H](CCCCN)C(=O)N2CCNCC2)nn1", "note": "(stereo not given in full)", "outcome": "inactive"},
      {"smiles": "CCOc1ccc(NC(=O)Cn2sc3nc(C)cc(C)c3c2=O)cc1", "activation": "142% (active)"},
      {"smiles": "OC(C#CCCN1CCCCC1)(c1ccccc1)c1ccccc1", "outcome": "inactive"},
      {"smiles": "O=C(NC(=S)Nc1ccccc1)c1csnn1", "activation": "588% (active)"},
      {"smiles": "O=c1[nH]cc(N=Cc2cc(Cl)cc(Cl)c2O)c(=O)[nH]1", "activation": "188% (active)"},
      {"smiles": "CCC1(c2ccc(Cl)cc2)NC(=S)N(c2ccc(C)cc2)N1", "note": "(stereo not given)", "activation": "574% (active)"},
      {"smiles": "O=S(=O)(NCCOc1ccccc1)c1ccc2ccccc2c1", "outcome": "inactive"},
      {"smiles": "O=C1CN(C(=O)CSc2nc3cc(Cl)ccc3c(=O)n2Cc2ccccc2)c2ccccc2N1", "outcome": "inactive"},
      {"smiles": "COc1ccccc1C(=O)NNC(=O)C(=O)NC1CCCCC1", "activation": "262% (active)"},
      {"smiles": "O=C(NC(=S)Nc1ccccc1F)c1ccc(Br)o1", "activation": "230% (active)"},
      {"smiles": "O=C(Nc1cccc(NC(=O)c2c(F)cccc2F)n1)c1c(F)cccc1F", "outcome": "inactive"},
      {"smiles": "N#Cc1ccccc1NS(=O)(=O)c1cc2c3c(c1)CCC(=O)N3CCC2", "outcome": "inactive"},
      {"smiles": "CCCSC(=S)c1c(C)[nH]n(-c2ccccc2)c1=O", "activation": "352% (active)"},
      {"smiles": "CCCOc1ccc(Cc2nc(N)nc(N)n2)cc1", "outcome": "inactive"},
      {"smiles": "O=C1CCC/C(=N\\NC(=O)c2ccc(COc3cccc4cccnc34)cc2)C1", "outcome": "inactive"},
      {"smiles": "O=C1c2ccccc2NC(c2ccc(Br)s2)N1O", "note": "(stereo not given)", "activation": "282% (active)"},
      {"smiles": "FC(F)(F)c1cc(N2CCNCC2)c2ccccc2n1", "outcome": "inactive"},
      {"smiles": "COc1ccccc1-n1cnc2cc(NCc3ccco3)ccc21", "outcome": "inactive"},
      {"smiles": "CCC(C(=O)OCC(=O)NC(=O)NC(C)(C)C)c1ccccc1", "note": "(stereo not given)", "outcome": "inactive"},
      {"smiles": "CSc1ccc(/C=N/NC(=O)c2cccs2)cc1", "outcome": "inactive"},
      {"smiles": "S=c1nc(SCc2ccccc2)[nH]c2ccccc12", "activation": "458% (active)"},
      {"smiles": "O=C(NC(=S)Nc1ccccc1N1CCCC1)c1ccc([N+](=O)[O-])cc1", "activation": "161% (active)"},
      {"smiles": "Cc1[nH]n(-c2ccc(F)cc2)c(=O)c1/C=N/c1sc2c(c1C#N)CCCC2", "activation": "276% (active)"},
      {"smiles": "O=C(NC(=S)NC1CCCCC1)c1ccc(Cl)cc1", "activation": "202% (active)"},
      {"smiles": "CCCCCn1c(=S)[nH]c2ncccc2c1=O", "activation": "206% (active)"},
      {"smiles": "CC(C)(C)n1nnnc1C(c1cc2cc3c(cc2[nH]c1=O)OCCO3)N1CCSCC1", "note": "(stereo not given)", "outcome": "inactive"},
      {"smiles": "COc1ccc(C(=O)NNC(=O)C(=O)NC2CCCCC2)cc1", "outcome": "inactive"},
      {"smiles": "C=CCN(CC=C)C(=S)NC(=O)c1ccc(OC)c(Br)c1", "activation": "506% (active)"},
      {"smiles": "Nc1nc(C23CC4CC(CC(C4)C2)C3)cs1", "outcome": "inactive"},
      {"smiles": "Cc1ccc(-c2nc3ccccc3c(=O)n2O)cc1", "activation": "169% (active)"}
    ]},
    {"molecular_target": "Potassium voltage-gated channel subfamily KQT member 1 (Homo sapiens) (UniProt P51787)", "sequence (P51787 whole entry, looked up)": "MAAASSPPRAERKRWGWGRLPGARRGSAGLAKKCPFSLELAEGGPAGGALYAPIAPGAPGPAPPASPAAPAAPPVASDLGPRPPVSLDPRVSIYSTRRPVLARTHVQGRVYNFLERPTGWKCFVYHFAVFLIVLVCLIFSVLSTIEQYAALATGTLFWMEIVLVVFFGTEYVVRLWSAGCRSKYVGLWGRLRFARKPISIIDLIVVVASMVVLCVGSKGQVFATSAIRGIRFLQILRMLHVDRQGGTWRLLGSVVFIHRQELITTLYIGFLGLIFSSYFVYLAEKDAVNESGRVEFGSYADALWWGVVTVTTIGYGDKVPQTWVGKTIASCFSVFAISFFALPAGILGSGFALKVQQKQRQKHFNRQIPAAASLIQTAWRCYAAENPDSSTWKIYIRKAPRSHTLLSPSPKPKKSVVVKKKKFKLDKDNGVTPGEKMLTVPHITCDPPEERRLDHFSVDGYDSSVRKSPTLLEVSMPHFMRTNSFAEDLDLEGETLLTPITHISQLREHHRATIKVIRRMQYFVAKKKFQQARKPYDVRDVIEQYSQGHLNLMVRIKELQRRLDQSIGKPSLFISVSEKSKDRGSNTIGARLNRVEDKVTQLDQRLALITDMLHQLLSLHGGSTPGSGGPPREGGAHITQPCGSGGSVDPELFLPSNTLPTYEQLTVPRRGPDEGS", "assay": "enhancement of KCNQ1 channel thallium flux – FluxOR thallium flux, CHO cells, duplicates, confirmation (AID 493007;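 active = potentiation averaged over duplicate wells exceeding buffer-only control mean by more than 3 SD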;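 for outcome: cells depolarized by a potassium plus thallium sulfate stimulus after compound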)", "conditions": "KCNQ1 cell line, FluxOR thallium flux fluorescence, at 10 µM; stronger effect = higher value, % of reference activator effect, buffer zero", "outline": "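Material: CHO cells stably expressing the KCNQ1 potassium channel / Times: dye 90 min then compound 20 min, both at room temperature / Detection: kinetic thallium influx fluorescence with FluxOR dye, 10 s baseline, 110 s post-stimulus / Benchmarks: buffer-only wells as 0% and R-L3 activator as 100% / Replicates: each compound tested in duplicate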", "values": [
      {"smiles": "C=CCOc1c(Br)cc(/C=N/Nc2ccc(C(=O)O)cc2)cc1OCC", "outcome": "inactive"},
      {"smiles": "O=C(NC(=S)NC1CCCc2ccccc21)c1ccco1", "note": "(stereo not given)", "potentiation": "122% (active)"},
      {"smiles": "Cc1onc(-c2ccccc2Cl)c1C(=O)Nc1ccccc1O", "outcome": "inactive"},
      {"smiles": "COc1ccc2nc(N=Nc3ccc(O)c4ccccc34)sc2c1", "potentiation": "83.5% (active)"},
      {"smiles": "Cc1ccccc1-n1c(C)cc(/C=N/NC(=O)c2ccncc2)c1C", "potentiation": "25% (active)"},
      {"smiles": "COC(=O)c1ccsc1NC(=O)CN1CCN(Cc2ccc3c(c2)OCO3)CC1", "outcome": "inactive"},
      {"smiles": "O=C(NC(=S)Nc1ccccc1Br)c1ccco1", "outcome": "inactive"},
      {"smiles": "O=C(NC(=S)Nc1ccccc1N1CCCCC1)c1cccs1", "potentiation": "133% (active)"},
      {"smiles": "CC1CC(C)CN(Cc2nc(N)nc(Nc3ccc4ccccc4c3)n2)C1", "note": "(stereo not given)", "potentiation": "43.5% (active)"},
      {"smiles": "O=C1C=C(NCc2ccccc2)c2ccccc2C1=O", "potentiation": "24% (active)"},
      {"smiles": "CC(O)Cc1cn([C@@H](CCCCN)C(=O)N2CCNCC2)nn1", "note": "(stereo not given in full)", "outcome": "inactive"},
      {"smiles": "CCOc1ccc(NC(=O)Cn2sc3nc(C)cc(C)c3c2=O)cc1", "outcome": "inactive"},
      {"smiles": "OC(C#CCCN1CCCCC1)(c1ccccc1)c1ccccc1", "outcome": "inactive"},
      {"smiles": "O=C(NC(=S)Nc1ccccc1)c1csnn1", "potentiation": "260% (active)"},
      {"smiles": "O=c1[nH]cc(N=Cc2cc(Cl)cc(Cl)c2O)c(=O)[nH]1", "outcome": "inactive"},
      {"smiles": "CCC1(c2ccc(Cl)cc2)NC(=S)N(c2ccc(C)cc2)N1", "note": "(stereo not given)", "potentiation": "302% (active)"},
      {"smiles": "O=S(=O)(NCCOc1ccccc1)c1ccc2ccccc2c1", "outcome": "inactive"},
      {"smiles": "O=C1CN(C(=O)CSc2nc3cc(Cl)ccc3c(=O)n2Cc2ccccc2)c2ccccc2N1", "potentiation": "22.5% (active)"},
      {"smiles": "COc1ccccc1C(=O)NNC(=O)C(=O)NC1CCCCC1", "potentiation": "67.5% (active)"},
      {"smiles": "O=C(NC(=S)Nc1ccccc1F)c1ccc(Br)o1", "potentiation": "55.5% (active)"},
      {"smiles": "O=C(Nc1cccc(NC(=O)c2c(F)cccc2F)n1)c1c(F)cccc1F", "outcome": "inactive"},
      {"smiles": "N#Cc1ccccc1NS(=O)(=O)c1cc2c3c(c1)CCC(=O)N3CCC2", "outcome": "inactive"},
      {"smiles": "CCCSC(=S)c1c(C)[nH]n(-c2ccccc2)c1=O", "potentiation": "165% (active)"},
      {"smiles": "CCCOc1ccc(Cc2nc(N)nc(N)n2)cc1", "outcome": "inactive"},
      {"smiles": "O=C1CCC/C(=N\\NC(=O)c2ccc(COc3cccc4cccnc34)cc2)C1", "outcome": "inactive"},
      {"smiles": "O=C1c2ccccc2NC(c2ccc(Br)s2)N1O", "note": "(stereo not given)", "potentiation": "57% (active)"},
      {"smiles": "FC(F)(F)c1cc(N2CCNCC2)c2ccccc2n1", "outcome": "inactive"},
      {"smiles": "COc1ccccc1-n1cnc2cc(NCc3ccco3)ccc21", "potentiation": "34.5% (active)"},
      {"smiles": "CCC(C(=O)OCC(=O)NC(=O)NC(C)(C)C)c1ccccc1", "note": "(stereo not given)", "outcome": "inactive"},
      {"smiles": "CSc1ccc(/C=N/NC(=O)c2cccs2)cc1", "outcome": "inactive"},
      {"smiles": "S=c1nc(SCc2ccccc2)[nH]c2ccccc12", "potentiation": "320% (active)"},
      {"smiles": "O=C(NC(=S)Nc1ccccc1N1CCCC1)c1ccc([N+](=O)[O-])cc1", "potentiation": "100% (active)"},
      {"smiles": "Cc1[nH]n(-c2ccc(F)cc2)c(=O)c1/C=N/c1sc2c(c1C#N)CCCC2", "potentiation": "85.5% (active)"},
      {"smiles": "O=C(NC(=S)NC1CCCCC1)c1ccc(Cl)cc1", "potentiation": "262% (active)"},
      {"smiles": "CCCCCn1c(=S)[nH]c2ncccc2c1=O", "potentiation": "39.5% (active)"},
      {"smiles": "CC(C)(C)n1nnnc1C(c1cc2cc3c(cc2[nH]c1=O)OCCO3)N1CCSCC1", "note": "(stereo not given)", "outcome": "inactive"},
      {"smiles": "COc1ccc(C(=O)NNC(=O)C(=O)NC2CCCCC2)cc1", "potentiation": "22% (active)"},
      {"smiles": "C=CCN(CC=C)C(=S)NC(=O)c1ccc(OC)c(Br)c1", "potentiation": "199% (active)"},
      {"smiles": "Nc1nc(C23CC4CC(CC(C4)C2)C3)cs1", "outcome": "inactive"},
      {"smiles": "Cc1ccc(-c2nc3ccccc3c(=O)n2O)cc1", "potentiation": "19% (active)"}
    ]}
  ]
}
